A selection: hits, their analogues and other compounds. The true share with any hit is near 1.5%.
C2C12 statin – suppressors of statin myotoxicity in C2C12 myotubes, primary screen, cell-based, single point, plate reader; C2C12 myotubes + simvastatin, ATP luminescence, 48 h; scaled: DMSO 0, geranylgeraniol control 100; rescue of ATP level, % at 7.49 µM; hit rate 0.78% among 330,000; AID 602340, 2012;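 active means mean ATP rescue above about 67%, or every replicate alone reaching that limit, limit read from the data, passing the limit was not always enough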;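 further: myotubes were challenged with 10 µM simvastatin during compound exposure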
Mot1-301 SUMO – yeast Mot1-301 growth rescue at high temperature, primary screen, SUMOylation pathway inhibitor project, S. cerevisiae, ATP luminescence, 38.5C | S. cerevisiae Mot1-301 growth rescue; percent above DMSO median, 100 means doubled | growth rescue, % at 18.8 µM | hit rate 1% among 320,000 | AID 2716, 2010;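 active means every valid replicate shows activation above 250% relative to neutral control wells; inactive means the rest, any valid replicate at or below 250%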
Cneo AK release – Cryptococcus neoformans cell lysis inducers, primary screen, AK release luminescence, single concentration | C. neoformans lysis, adenylate kinase release luminescence, 4 h; normalised: neutral wells 0, clomiphene wells 100 | lysis activity, % at 15 µM | hit rate 0.2% among 360,000;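 active means mean lysis activity across replicates of at least 80%, whatever share of replicates individually reach that level; inactive means mean lysis activity below 80%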
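read-out = cell lysis signal | test system = log-phase Cryptococcus neoformans yeast cells | input = cells at 5 × 10^6 per mL | medium = fresh YPD growth medium | signal = luminescent adenylate kinase detection reagent | timing = 4 h at 37 °C static, read 1 h later | dosing = single dose | controls = Clomiphene as positive lysis control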
Of the large screens only hits and unclear results are named; the others gave an inactive call.

C#Cc1ccc([C@@H]2C=C(C(=O)N3CCCCCCC3)O[C@H](OCC)[C@H]2CCCO)cc1	none (no result: C2C12 statin, Mot1-301 SUMO)
CCOC(=O)N1CCN(C2CC(=O)N(c3ccc(Oc4ccccc4)cc3)C2=O)CC1 (centres undefined)	C2C12 statin 125.5
C=CCn1c(SCC(=O)Nc2ccc(N(C)C)cc2)nnc1-c1cccc(C)c1	C2C12 statin 84
C/C=C/c1ccc(OCCCNC2CCCC2)c(OC)c1	none
C[C@H]1CN([C@@H](C)CO)C(=O)c2cc(-c3ccccc3)cnc2O[C@@H]1CN(C)C(=O)c1ccccn1	Cneo AK release 105 (no result: Mot1-301 SUMO)
Cc1cccc(-n2c(Cc3ccccc3)n[nH]c2=S)c1	none
Cc1noc(C)c1NC(=O)N(C)C[C@@H]1Oc2ncc(C#CC3CC3)cc2C(=O)N([C@@H](C)CO)C[C@H]1C	none (no result: Mot1-301 SUMO)
O=C(C[C@H]1C=C[C@@H](NS(=O)(=O)c2ccc(F)cc2)[C@H](CO)O1)NCCN1CCCCC1	none (no result: Mot1-301 SUMO)
COc1ccc(N=Cc2c(O)[nH]c3ccccc23)cc1	none
Cc1ccc(NC(=O)COC(=O)Cn2c(C)csc2=O)c([N+](=O)[O-])c1	none
C[N+]1(C)CC[C@H](OC(=O)[C@@](O)(c2ccccc2)C2CCCC2)C1	none
COc1cccc(C(=O)NNC(=O)C2CC(C)=C(C)CC2C(=O)O)c1 (centres undefined)	C2C12 statin 99
CC(C)(C)[S@](=O)N1Cc2cc(C(=O)NCc3ccncc3)nc(-c3cccc(-c4ccc(C#N)cc4)c3)c2[C@@H]1CCO	none (no result: Mot1-301 SUMO)
NS(=O)(=O)c1cc2c(cc1Cl)NC(CC1CCCC1)NS2(=O)=O (centres undefined)	none (no result: C2C12 statin, Cneo AK release)
C/C=C/c1ccc([C@@H]2[C@@H](CNC(=O)c3ccccc3)N(C(C)=O)[C@H]2CO)cc1	Cneo AK release 81 (no result: Mot1-301 SUMO)
COc1ccccc1C#Cc1cnc2c(c1)C(=O)N([C@H](C)CO)C[C@@H](C)[C@H](CN(C)C(=O)c1ccc3c(c1)OCO3)O2	none (no result: Mot1-301 SUMO)
COc1ccc(NC(=O)Nc2ccc3c(c2)C(=O)N([C@H](C)CO)C[C@@H](C)[C@@H](CN(C)Cc2ccc(C(F)(F)F)cc2)OCCCC[C@H](C)O3)cc1	C2C12 statin 157.9 (no result: Mot1-301 SUMO)
CCc1ccccc1N(CC)C(=O)c1cn(C)c(=O)c2cc(OC)c(OC)cc12	C2C12 statin 94.9
COC(=O)c1ccccc1Oc1ccc(NC(=O)c2ccco2)cc1	none
NC(=O)c1cc(-c2ccccc2)nc(N2CCCCCC2)n1	none
O=C(NC1CCCCC1)N[C@@H]1CC[C@@H](CCNS(=O)(=O)c2ccc(Cl)cc2)O[C@@H]1CO	none (no result: Mot1-301 SUMO)
O=C(COc1ccc(Cl)cc1)Nc1nnc(S(=O)(=O)N2CCCCCC2)s1	C2C12 statin 77
Cc1cc(C(=O)Nc2cccc3c2O[C@H](CN(C)C(=O)Nc2ccc(F)cc2)[C@H](C)CN([C@H](C)CO)C3=O)n(C)n1	none (no result: Mot1-301 SUMO)
COc1cccc(C(=O)Nc2ccc3[nH]c(=O)[nH]c3c2)c1OC	none
Cc1cc(Cl)c(S(=O)(=O)N2CC(C)OC(C)C2)cc1OCC(N)=O (centres undefined)	C2C12 statin 135
COc1cc(Br)cc(/C=C/c2ccc3cccc(O)c3n2)c1OC	none
C[C@@H]1CN([C@H](C)CO)C(=O)c2cc(-c3ccncc3)cnc2O[C@@H]1CN(C)C(=O)c1cccc(F)c1	none (no result: Mot1-301 SUMO)
O=C(C[C@H]1CC[C@H]2[C@@H](COC[C@H](O)CN2C(=O)Nc2ccc(Cl)c(Cl)c2)O1)NCc1ccc(F)cc1	none (no result: Mot1-301 SUMO)
CCCCCNC(=O)c1ccc2c(=O)n(CC3CCCO3)c(=S)[nH]c2c1 (centres undefined)	none (no result: Cneo AK release)
O=C(C[C@@H]1CC[C@@H]2[C@H](COC[C@@H](O)CN2C(=O)c2cnccn2)O1)N1CCN(c2ccccc2)CC1	none (no result: Mot1-301 SUMO)
COc1ccccc1Nc1nnc(SCc2nnc(-c3cc(OC)c(OC)c(OC)c3)o2)s1	none (no result: C2C12 statin, Cneo AK release)
CC1CCN(C(=O)N[C@@H](Cc2ccccc2)C(=O)O)CC1	none
S=C(Nc1ccccc1)N1CCN(c2ccccn2)CC1	none (no result: C2C12 statin, Cneo AK release)
COc1cccc(C(=O)Nc2ccncc2)c1OC	none
O=C(NC(=S)Nc1ccc(Br)cc1)C1CCCCC1	none
CCCC(=O)Nc1ccc2c(c1)nc(CN1CCN(C(C)=O)CC1)n2C	C2C12 statin 119
COCC(=O)Nc1ccc2c(c1)C(=O)N(C)[C@@H]1CC[C@H](CC(=O)NCc3ccccc3F)O[C@H]1CO2	none (no result: Mot1-301 SUMO)
Oc1ccc(-c2csc(Nc3ccc4c(c3)OCO4)n2)c(O)c1	C2C12 statin 131.6 (no result: Mot1-301 SUMO)
O=C1CCCC2=C1C(c1ccc(O)c(Br)c1)C1=C(CCCC1=O)N2c1ccccc1	Mot1-301 SUMO active (no result: C2C12 statin, Cneo AK release)
C[C@@H]1CN([C@@H](C)CO)C(=O)Cc2cc(NC(=O)Cc3ccccc3)ccc2O[C@H]1CN(C)Cc1ccccc1	none (no result: Mot1-301 SUMO)
CCN(CC)CCCN(Cc1cc2cc(OC)ccc2[nH]c1=O)C(=O)Nc1ccccc1	none (no result: C2C12 statin, Cneo AK release)
Cc1ccc(-c2ccc3c(c2)O[C@@H](CN(C)Cc2ccc(F)cc2)[C@@H](C)CN([C@H](C)CO)S3(=O)=O)cc1	Cneo AK release 83 (no result: Mot1-301 SUMO)
COCC(=O)Nc1ccc2c(c1)C(=O)N(C)[C@@H]1CC[C@H](CC(=O)OC)O[C@H]1CO2	none (no result: Mot1-301 SUMO)
O=C(C[C@H]1C[C@@H]2c3cc(NC(=O)CC4CC4)ccc3O[C@@H]2[C@@H](CO)O1)NCc1cccc(F)c1	Cneo AK release 91 (no result: Mot1-301 SUMO)
O=C(C[C@H]1C[C@@H]2c3cc(NC(=O)Nc4ccc(F)cc4)ccc3O[C@@H]2[C@@H](CO)O1)NC1CCCCC1	none (no result: Mot1-301 SUMO)
COC(=O)NC(=S)Nc1ccc(Oc2ccc(Cl)cc2Cl)c(Cl)c1	C2C12 statin 126
COc1ccc(S(=O)(=O)N(C)C[C@H]2Oc3ccc(NS(=O)(=O)c4ccc(F)cc4)cc3C(=O)N([C@@H](C)CO)C[C@@H]2C)cc1	none (no result: Mot1-301 SUMO)
O=C(/C=C/c1ccco1)NC1CCCC1	Mot1-301 SUMO 693 (no result: C2C12 statin, Cneo AK release)
Cc1ccc(C(=O)N/C(=C\c2sccc2C)C(=O)NCc2ccncc2)cc1	none (no result: C2C12 statin, Cneo AK release)
O=C(NCCN1CCCCC1)[C@@H]1N[C@@H]2c3ccc(-c4ccncc4)c(=O)n3C[C@@H]2[C@H]1CO	Cneo AK release 102.6 (no result: Mot1-301 SUMO)
C[C@@H]1CN([C@@H](C)CO)C(=O)c2cc(N(C)C)ccc2O[C@@H](C)CCCCO[C@H]1CN(C)Cc1ccc(C(F)(F)F)cc1	none (no result: C2C12 statin, Mot1-301 SUMO)
O=C(c1cccnc1)N1C[C@H]2[C@@H](c3ccccc31)[C@H](CO)N2C(=O)Nc1ccc(F)cc1	none (no result: Mot1-301 SUMO)
Cc1nn(C)cc1NC(=O)C[C@@H]1CC[C@H]2[C@@H](COc3ccc(NC(=O)C4CCC4)cc3C(=O)N2C)O1	none (no result: Mot1-301 SUMO, Cneo AK release)
COc1ccc(Cl)cc1NC(=O)CN1CCN(S(=O)(=O)N2CCOCC2)CC1	Mot1-301 SUMO 291
O=C(NCc1ccccc1Cl)C1CCC(=O)N(C2CC2)C1 (centres undefined)	none
COc1ccc(C(=O)COc2ccc3ccc(=O)oc3c2)c(OC)c1	none
CNc1cc(-n2nc(C)cc2-c2ccccc2)ncn1	none
O=C(C[C@H]1C[C@@H]2c3cc(NC(=O)Nc4ccc(F)cc4)ccc3O[C@@H]2[C@@H](CO)O1)NCC(F)(F)F	none (no result: Mot1-301 SUMO)
CCCC#Cc1ccc2c(c1)O[C@H](CN(C)Cc1cccnc1)[C@H](C)CN([C@@H](C)CO)S2(=O)=O	none (no result: Mot1-301 SUMO)
Cc1c(NC(=O)CSc2ccccn2)c(=O)n(-c2ccccc2)n1C	C2C12 statin 111
COC(=O)C[C@@H]1C=C[C@H](NC(=O)Nc2ccc(C(F)(F)F)cc2)[C@@H](CO)O1	none (no result: Mot1-301 SUMO)
COCCNC(=O)C[C@@H]1C[C@@H]2c3cc(NC(=O)C4CCC4)ccc3O[C@@H]2[C@@H](CO)O1	none (no result: Mot1-301 SUMO)
O=C(Nc1ccc(Br)cc1)C1CCCC1	Mot1-301 SUMO 333

Screens from PubChem.
